Results as given in ChEMBL document CHEMBL4813935, “Cyclotides from Brazilian Palicourea sessilis and Their Effects on Human Lymphocytes” (J Nat Prod, 2021).
Positions of bridges follow the written chain, without caps; N, C: chain ends. Residues, ends and D or L forms follow the SMILES beside them.

Legend:
[1] = Cytotoxicity against human HT-29 cells assessed as reduction in cell viability measured after 48 hrs by MTT assay; format: cell-based
Summary of the method: (§1)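 Cells seeded at 5.0 × 10^3 per well; medium was refreshed the day after plating, then peptides were added at final 0.78–100 μM, with 0.1% (v/v) Triton X-100 as positive control. Incubation was 48 h, then MTT (5 mg/mL in PBS) for 3 h. Formazan was dissolved in DMSO and read at 600 nm. Triplicate experiments; CC50 from log(inhibitor) vs normalized response (variable slope) fit.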

[2] = Inhibition of anti-human CD3/CD28/mAbs-stimulated human T-lymphocutes proliferation after 72 hrs by CFSE staining based flow cytometric analysis; format: functional, tissue-based; conditions: T-cell
Summary of the method: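 PBMC from healthy donor venous blood, density-gradient isolated; 5 × 10^6 cells/mL labelled with CFSE (1:1000 of 5 mM stock), 10 min at 37 °C, washed. Stimulated with anti-CD3 (OKT3) and anti-CD28 (28.6), each 100 ng/mL, with peptide at 1–30 μM for 72 h at 37 °C, 5% CO2. Division read by flow cytometry, normalised to stimulated untreated cells (100%); four independent experiments.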

[3] = Cytotoxicity against HUVEC assessed as reduction in cell viability measured after 48 hrs by MTT assay; format: cell-based; conditions: human; summary of the method: as §1
[4] = tested on: T-cell line; assay: Immunosuppressive activity in anti-CD3/anti-CD28-stimulated human T-lymphocytes assessed as inhibition of cell proliferation after 72 hrs by CFSE staining based flow cytometric analysis; format: functional
Summary of the method: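 Donor PBMC were isolated on a density gradient and CFSE-stained for 10 min at 37 °C. Cells were stimulated with anti-CD3 (OKT3) and anti-CD28 mAbs, 100 ng/mL each, and exposed to peptides at 1–30 μM for 72 h at 37 °C, 5% CO2. Division was read by flow cytometry and normalized to stimulated untreated cells (100%). Four independent experiments, mean ± SD.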

[5] = Hemolytic activity against human RBC assessed as concentration required to cause 50% hemolysis measured after 1 hr; format: cell-based, Erythrocyte; conditions: red blood cells (erythrocytes), read-out: CC50
Summary of the method: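 Donor human red blood cells were washed in PBS and diluted to 0.25% (v/v). Peptides were serially diluted from water to eight concentrations, 0.187–24 μM. Incubation was 1 h at 37 °C; PBS served as negative control and 1% Triton-X as positive control. Supernatant absorbance was read at 415 nm. CC50 (50% lysis) from log(agonist) vs response (variable slope) fit; n = 3.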

For `CC(C)C[C@@H]1NC(=O)CNC(=O)[C@H](CC(N)=O)NC(=O)[C@H](CCCNC(=N)N)NC(=O)[C@H]([C@@H](C)O)NC(=O)[C@@H]2CSSC[C@@H]3NC(=O)[C@H]([C@@H](C)O)NC(=O)CNC(=O)CNC(=O)[C@H](C(C)C)NC(=O)[C@@H]4CSSC[C@H](NC(=O)[C@H]([C@@H](C)O)NC(=O)[C@H](CSSC[C@H](NC(=O)[C@H](C(C)C)NC(=O)[C@@H]5CCCN5C1=O)C(=O)NCC(=O)N[C@@H](CCC(=O)O)C(=O)N[C@@H]([C@@H](C)O)C(=O)N4)NC(=O)CNC(=O)[C@@H]1CCCN1C(=O)[C@H]([C@@H](C)O)NC(=O)[C@H](CC(N)=O)NC3=O)C(=O)N[C@@H](CO)C(=O)N[C@@H](Cc1c[nH]c3ccccc13)C(=O)N1CCC[C@H]1C(=O)N[C@@H](C(C)C)C(=O)N2`, the CC50 at 48 h [1] was > 10 µM, the IC50 [2] was 1.9 µM and the CC50 at 48 h [3] was 5.1 µM.

With `CC[C@H](C)[C@@H]1NC(=O)[C@@H]2CCCN2C(=O)[C@H](Cc2c[nH]c3ccccc23)NC(=O)[C@H](CO)NC(=O)[C@@H]2CSSC[C@@H]3NC(=O)[C@H]([C@@H](C)O)NC(=O)[C@H](CCC(=O)O)NC(=O)CNC(=O)[C@@H]4CSSC[C@H](NC(=O)CNC(=O)[C@@H]5CCCN5C(=O)[C@H]([C@@H](C)O)NC(=O)[C@H](CC(N)=O)NC(=O)[C@H](CSSC[C@H](NC1=O)C(=O)N[C@@H]([C@@H](C)O)C(=O)N[C@@H](CCCNC(=N)N)C(=O)N[C@@H](CC(N)=O)C(=O)NCC(=O)N[C@@H](CC(C)C)C(=O)N1CCC[C@H]1C(=O)N[C@@H](C(C)C)C(=O)N4)NC(=O)[C@H]([C@@H](C)O)NC(=O)CNC(=O)CNC(=O)[C@H](C(C)C)NC3=O)C(=O)N[C@@H](C(C)C)C(=O)N2` the IC50 [4] was 2.3 µM, the CC50 at 48 h [1] was > 10 µM and the HC50 at 1 h [5] was 14.6 µM. The CC50 at 48 h [3] was 7.5 µM.

In the case of `CC[C@H](C)[C@@H]1NC(=O)[C@@H]2CCCN2C(=O)[C@H](Cc2c[nH]c3ccccc23)NC(=O)[C@H](C)NC(=O)[C@@H]2CSSC[C@@H]3NC(=O)[C@H]([C@@H](C)O)NC(=O)[C@H](CCC(=O)O)NC(=O)CNC(=O)[C@@H]4CSSC[C@H](NC(=O)CNC(=O)[C@@H]5CCCN5C(=O)[C@H]([C@@H](C)O)NC(=O)[C@H](CC(N)=O)NC(=O)[C@H](CSSC[C@H](NC1=O)C(=O)N[C@@H]([C@@H](C)O)C(=O)N[C@@H](CCCNC(=N)N)C(=O)N[C@@H](CC(N)=O)C(=O)NCC(=O)N[C@@H](CC(C)C)C(=O)N1CCC[C@H]1C(=O)N[C@@H](C(C)C)C(=O)N4)NC(=O)[C@H]([C@@H](C)O)NC(=O)CNC(=O)CNC(=O)[C@H](C(C)C)NC3=O)C(=O)N[C@@H](C(C)C)C(=O)N2`, the IC50 [4] is reported as 1.6 µM, the CC50 at 48 h [1] is reported as 6.1 µM and the HC50 at 1 h [5] is reported as 33.5 µM. The CC50 at 48 h [3] was 5.3 µM.

Work on `CC(C)C[C@@H]1NC(=O)CNC(=O)[C@H](CC(N)=O)NC(=O)[C@H](CCCNC(=N)N)NC(=O)[C@H]([C@@H](C)O)NC(=O)[C@@H]2CSSC[C@@H]3NC(=O)[C@H]([C@@H](C)O)NC(=O)CNC(=O)CNC(=O)[C@H](C(C)C)NC(=O)[C@@H]4CSSC[C@H](NC(=O)[C@H](C(C)C)NC(=O)[C@H](CSSC[C@H](NC(=O)[C@H](C(C)C)NC(=O)[C@@H]5CCCN5C1=O)C(=O)NCC(=O)N[C@@H](CCC(=O)O)C(=O)N[C@@H]([C@@H](C)O)C(=O)N4)NC(=O)CNC(=O)[C@@H]1CCCN1C(=O)[C@H]([C@@H](C)O)NC(=O)[C@H](CC(N)=O)NC3=O)C(=O)N[C@@H](CO)C(=O)N[C@@H](Cc1c[nH]c3ccccc13)C(=O)N1CCC[C@H]1C(=O)N[C@@H](C(C)C)C(=O)N2` yielded an IC50 [4] of 4.5 µM, a CC50 at 48 h [1] of 5.5 µM and an HC50 at 1 h [5] of 39.5 µM. It also gave a CC50 at 48 h [3] of 5.2 µM.

For `CC(C)C[C@@H]1NC(=O)CNC(=O)[C@H](CC(N)=O)NC(=O)[C@H](CCCNC(=N)N)NC(=O)[C@H]([C@@H](C)O)NC(=O)[C@@H]2CSSC[C@@H]3NC(=O)[C@H]([C@@H](C)O)NC(=O)CNC(=O)CNC(=O)[C@H](C(C)C)NC(=O)[C@@H]4CSSC[C@H](NC(=O)[C@H](CO)NC(=O)[C@H](CSSC[C@H](NC(=O)[C@H](C(C)C)NC(=O)[C@@H]5CCCN5C1=O)C(=O)NCC(=O)N[C@@H](CCC(=O)O)C(=O)N[C@@H]([C@@H](C)O)C(=O)N4)NC(=O)CNC(=O)[C@@H]1CCCN1C(=O)[C@H]([C@@H](C)O)NC(=O)[C@H](CC(N)=O)NC3=O)C(=O)N[C@@H](CO)C(=O)N[C@@H](Cc1c[nH]c3ccccc13)C(=O)N1CCC[C@H]1C(=O)N[C@@H](C(C)C)C(=O)N2`, the CC50 at 48 h [1] was 7.3 µM, the HC50 at 1 h [5] was 49.6 µM and the CC50 at 48 h [3] was > 10 µM.

With `CC(C)C[C@@H]1NC(=O)CNC(=O)[C@H](CC(N)=O)NC(=O)[C@H](CCCNC(=N)N)NC(=O)[C@H](CCCCN)NC(=O)[C@@H]2CSSC[C@@H]3NC(=O)[C@H](CO)NC(=O)CNC(=O)[C@H]([C@@H](C)O)NC(=O)[C@H](C(C)C)NC(=O)[C@@H]4CSSC[C@H](NC(=O)[C@H](CO)NC(=O)[C@H](CSSC[C@H](NC(=O)[C@H](C(C)C)NC(=O)[C@@H]5CCCN5C1=O)C(=O)NCC(=O)N[C@@H](CCC(=O)O)C(=O)N[C@@H]([C@@H](C)O)C(=O)N4)NC(=O)CNC(=O)[C@@H]1CCCN1C(=O)[C@H]([C@@H](C)O)NC(=O)[C@H](Cc1ccc(O)cc1)NC3=O)C(=O)N[C@@H](CO)C(=O)N[C@@H](Cc1c[nH]c3ccccc13)C(=O)N1CCC[C@H]1C(=O)N[C@@H](C(C)C)C(=O)N2` the CC50 at 48 h [1] was 5.6 µM, the HC50 at 1 h [5] was 51.7 µM and the CC50 at 48 h [3] was > 10 µM.

Molecule `CC[C@H](C)[C@@H]1NC(=O)[C@@H]2CCCN2C(=O)[C@H](Cc2c[nH]c3ccccc23)NC(=O)[C@H](CO)NC(=O)[C@@H]2CSSC[C@@H]3NC(=O)[C@H]([C@@H](C)O)NC(=O)[C@H](CCC(=O)O)NC(=O)CNC(=O)[C@@H]4CSSC[C@H](NC(=O)CNC(=O)[C@@H]5CCCN5C(=O)[C@H]([C@@H](C)O)NC(=O)[C@H](CC(N)=O)NC(=O)[C@H](CSSC[C@H](NC1=O)C(=O)N[C@@H]([C@@H](C)O)C(=O)N[C@@H](CCCNC(=N)N)C(=O)N[C@@H](CC(N)=O)C(=O)NCC(=O)N[C@@H](CC(C)C)C(=O)N1CCC[C@H]1C(=O)N[C@@H]([C@@H](C)O)C(=O)N4)NC(=O)[C@H]([C@@H](C)O)NC(=O)CNC(=O)CNC(=O)[C@H](C(C)C)NC3=O)C(=O)N[C@@H](C(C)C)C(=O)N2` (cyclo(CGETCVGGTCNTPGCVCSWPICTRNGLPT); disulfide 1-15, 5-17, 10-22) has an IC50 [4] of 7.1 µM, a CC50 at 48 h [1] of 8.4 µM and an HC50 at 1 h [5] of 62.8 µM. The CC50 at 48 h [3] was > 10 µM.
